Compound activity (PubChem)
SMARCA2 activ: activators of SMARCA2 function | AID 652017 | activation, % at 9.1 µM | MG213 cells, MMTV-luciferase reporter, dexamethasone, overnight | 1% of 370,000 active; in the data active means activation above about 7.8%;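 further: 0% = vehicle wells and 100% = reference activator wells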
NR2E3 ag-1: agonists of human NR2E3 nuclear receptor; CHO-S Gal4-NCOR/VP16-NR2E3 two-hybrid, luciferase; inhibition of corepressor binding, % at 3.98 µM; 0.35% of 360,000 active; AID 602229;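 active means inhibition above the mean of all tested compounds plus 3 SD, cut at about 70% in these data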;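 further: 0% = DMSO with NR2E3 transfected cells and 100% = cells lacking NR2E3 construct; higher means lower luciferase signal from less NR2E3 corepressor binding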
Target sequence (Q9Y5X4 whole entry, looked up, the tested form may be a part): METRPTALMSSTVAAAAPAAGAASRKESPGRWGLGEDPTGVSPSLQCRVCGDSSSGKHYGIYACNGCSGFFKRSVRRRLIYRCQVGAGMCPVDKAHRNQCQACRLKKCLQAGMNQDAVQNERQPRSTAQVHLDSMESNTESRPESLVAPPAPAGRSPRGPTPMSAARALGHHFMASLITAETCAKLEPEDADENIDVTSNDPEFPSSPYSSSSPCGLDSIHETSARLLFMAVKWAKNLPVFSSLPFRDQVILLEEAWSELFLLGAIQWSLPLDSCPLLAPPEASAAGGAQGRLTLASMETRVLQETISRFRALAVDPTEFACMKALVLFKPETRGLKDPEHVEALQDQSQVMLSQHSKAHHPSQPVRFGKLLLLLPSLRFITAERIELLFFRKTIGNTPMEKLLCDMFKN
GalR3 antag: blocks the human galanin receptor 3; O60755; HEK293 GalR3-CNG cAMP membrane potential fluorescence; galR3 body fused to GalR1 C-terminus; inhibition, % at 3 µM; 0.44% of 360,000 active;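 active means inhibition above the screen-wide average plus 3 SD, cut at about 13% in these data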;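 further: forskolin and galanin both at EC90 stimulate the cells; cAMP rise reported by CNG channel membrane potential dye signal; 0% = forskolin plus galanin with DMSO and 100% = forskolin alone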
Target sequence (O60755 1-299 limits assumed): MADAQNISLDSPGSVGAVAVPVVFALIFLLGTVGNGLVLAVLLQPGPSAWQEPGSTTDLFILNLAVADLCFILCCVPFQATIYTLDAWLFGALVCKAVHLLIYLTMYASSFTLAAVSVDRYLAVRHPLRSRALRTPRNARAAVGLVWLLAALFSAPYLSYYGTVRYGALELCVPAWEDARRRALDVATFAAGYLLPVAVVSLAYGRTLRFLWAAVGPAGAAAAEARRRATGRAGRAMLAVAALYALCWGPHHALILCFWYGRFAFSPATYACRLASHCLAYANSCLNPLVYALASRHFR
NR2F2 inh: inhibitors of human COUP-TFII (NR2F2) | 0.7% of 370,000 active | HEK293T NGFI-A luciferase reporter, luminescence | P24468 | inhibition, % at 8.6 µM | AID 686940;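 active means inhibition above a per-plate cutoff, mean inhibition of test wells between control levels plus 3 SD, cut at about 38% in these data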;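 further: cells cotransfected with COUP-TFII expression vector driving the NGFI-A reporter; 0% = median of COUP-TF2 test wells and 100% = reporter-only cells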
NR2E3 ag-2: activates human photoreceptor nuclear receptor NR2E3. Q9Y5X4. GST-NR2E3/biotin-RetCOR TR-FRET, 1536-well. inhibition of corepressor binding, % at 4.78 µM. 0.12% of 320,000 active. AID 2300;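 active means percent inhibition above the cutoff of mean plus 3 SD of all tested compounds, set per screening campaign, cut at about 20% in these data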;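 further: 0% = DMSO wells and 100% = biotin wells as full block of FRET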
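Material: NR2E3–RetCOR corepressor complex / Amount: 1.35 nM GST-NR2E3 / Medium: Tris pH 7.5 / Compound: single nominal compound dose of 4.8 µM / Incubation: 5 h at 4 °C / Technique: TR-FRET, Eu(K)-anti-GST donor, streptavidin-D2 acceptor, ex 340, em 617/671 nm / Read-out basis: percent loss of FRET ratio relative to control wells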
Gal4-VP16 ctr: inhibits VP16 reporter, flagging COUP-TFII antagonist hits | inhibition, % at 8.5 µM | HEK293 Gal4-VP16 luciferase reporter, luminescence | shares compounds with NR2F2 inh | 25% of 2,500 active; in the data active means inhibition above about 13%
NR2F2 inh conf: confirmation of human COUP-TFII (NR2F2) inhibitors; HEK293 NGFI-A luciferase reporter, luminescence; inhibition, % at 8.5 µM; 45% of 2,500 active; shares compounds with NR2F2 inh;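 active means mean inhibition over three repeats above a set limit taken from the earlier primary screen, cut at about 38% in these data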;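 further: 100% = cells given the luciferase reporter alone without the COUP-TF2 vector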
Active calls of the source: *; · = not tested or not shown; ! = not active in a repeat. An excerpt weighted towards active compounds, which were near 2.2% of everything screened.

SMILES | SMARCA2 activ | NR2E3 ag-1 | GalR3 antag | NR2F2 inh | NR2E3 ag-2 | Gal4-VP16 ctr | NR2F2 inh conf
Cc1cc(/C=C2\SC(=O)N(C)C2=O)c(C)n1-c1ccc(O)cc1 | -0.5 | -9.5 | -9.7 | 50.3* | -1.9 | -78.0 | 23.1
C#CC[N+](C)(C)CCCCCCCCCCCC | -7.8 | 4.9 | 4.1 | 41.3* | 1.5 | 0.6 | 29.9
CCC(C)Oc1ccc(C(=O)Nc2ccc(CN3CCOCC3)cc2)cc1 (stereo not drawn) | -2.2 | -4.0 | -9.8 | 40.0* | · | -15.9 | 12.3
COC(=O)[C@]12C[C@H](CC(=O)N3CCN(C(=O)C4CC4)CC3)C(=O)N(Cc3cccc4ccccc34)C1=C[C@H](C1CCCC1)O[C@@H]2C | -1.4 | · | · | 18.8 | · | · | ·
Cc1ccccc1CS(=O)(=O)Cc1ccc(C(=O)Nc2ccc(F)cc2F)o1 | -6.2 | · | · | 9.1 | · | · | ·
COc1ccc(NC(=O)c2cc(CC(C)C)nc3ccccc23)cc1 | -2.1 | 20.6 | -1.3 | 42.5* | -1.0 | -6.0 | 22.0
NC(=O)[C@@H]1CC2(CC(c3cccc(NC(=O)COc4ccc(Cl)cc4)c3)=NO2)CN1C(=O)COc1ccc(Cl)cc1 (stereo partly drawn) | -1.9 | -12.0 | -5.5 | 45.2* | 6.5 | -9.0 | 18.9
CCCCC#CC(CC)NCc1ccc(OC)cc1OC (stereo not drawn) | · | · | · | -14.3 | · | · | ·
CCN(CC)S(=O)(=O)c1ccc(C)c(NC(=S)N2CCN(C/C=C/c3ccccc3)CC2)c1 | -6.0 | 21.1 | 0.0 | 42.7* | 0.4 | -9.6 | 24.2
CCN(CC)S(=O)(=O)c1cccc(-n2c(O)c(C=Nc3ccccc3C(=O)O)c3ccccc3c2=O)c1 | -2.0 | -28.1 | -7.5 | 46.5* | 1.4 | -30.0 | 41.5*
CSc1nnc(NC(=O)c2ccc3c(c2)OCO3)s1 | 5.6 | -116.6 | 1.1 | -26.0 | 1.6 | · | ·
CCOC(=O)[C@]12CCCC=C1N(Cc1ccc(OC)cc1)C(=O)[C@@H]2CC(=O)NCc1cccc(C(F)(F)F)c1 | -2.0 | · | · | 20.6 | · | · | ·
O=C(CCCN1C(=O)/C(=C/c2ccccc2Cl)SC1=S)NNC(=O)c1ccccc1 | -11.3 | 23.5 | -3.4 | 64.3* | -0.3 | 28.3* | 38.3*
COc1ccc(CNC(=O)c2ccccc2SC)cc1 | 0.3 | 8.2 | -1.5 | 4.5 | -2.5 | · | ·
COC(=O)[C@]12C[C@H](CC(=O)N3CCN(C(=O)c4ccco4)CC3)C(=O)N(Cc3cccc4ccccc34)C1=C[C@H](COCc1ccccc1)O[C@@H]2C | -1.7 | · | · | -6.8 | · | · | ·
COC(=O)C1CN(Cc2cn(CCOC(C)=O)nn2)CCS(=O)(=O)N1Cc1ccc(Cl)cc1 (stereo not drawn) | -2.3 | · | · | -18.9 | · | · | ·
CCOC(=O)C1CCN(C(=O)Nc2ccccc2Cl)CC1 | 0.9 | -10.9 | -4.1 | -17.1 | 4.4 | · | ·
Cc1ccc(-c2nc(-c3ccccn3)no2)cc1 | -4.2 | 33.0 | 0.2 | 71.8* | 3.2 | 60.3* | 78.5*
CCOC(=O)[C@]12CCC=C1N(Cc1cccc3ccccc13)C(=O)[C@H](CC(=O)NCc1ccc(OC)c(OC)c1)C2 | -4.0 | 21.4 | -0.1 | 37.4* | · | -6.3 | 12.5
CCC[C@H]1[C@@H](OC(=O)NCc2ccc(Cl)cc2)CC[C@@]23CCCN2C(=O)CCC[C@@H]13 | · | · | · | 5.5 | · | · | ·
Cn1c(-c2ccc(C(C)(C)C)cc2)n[nH]c1=S | 4.1 | -38.0 | 1.3 | -9.3 | -1.1 | · | ·
C[C@H](O)[C@@H]1CN2CCc3ccc(-c4ccc5c(c4)OCO5)cc3[C@@H]2C[C@@H]1N(C)C(=O)Nc1ccccc1 | 6.4 | · | · | -0.8 | · | · | ·
O=C(c1ccc2c3c(cccc13)CC2)C1CCCN(Cc2ccncc2)C1 (stereo not drawn) | -5.8 | 28.0 | 0.1 | 52.9* | -0.1 | 18.9* | 30.2
COC(=O)c1ccc2nc(Nc3nc4ccc(F)cc4s3)sc2c1 | -5.2 | 27.2 | -3.7 | 52.5* | -0.7 | -9.9 | 57.6*
NC(=O)c1ccsc1NC(=O)c1ccc(S(=O)(=O)N2CCCc3ccccc32)cc1 | -3.9 | -10.8 | 3.4 | 38.2* | 0.1 | -8.2 | 12.8
SMILES | SMARCA2 activ | NR2E3 ag-1 | GalR3 antag | NR2F2 inh | NR2E3 ag-2 | Gal4-VP16 ctr | NR2F2 inh conf
Cc1nn(C)c(C)c1CNC(=O)c1nn2c(c1Cl)NC(c1cccs1)CC2C(F)(F)F (stereo not drawn) | -3.2 | -7.0 | -4.2 | 40.1* | 1.1 | -5.3 | 11.3
O=C(OC12CCCN(C1)/C(=C/c1ccncc1)C2)C1CCCCC1 (stereo not drawn) | -5.6 | · | · | 66.8* | · | 8.4 | 33.1
O=C(Nc1cccc(Cl)c1)c1ccc(F)c(S(=O)(=O)NCc2cccs2)c1 | -6.4 | -24.1 | -5.8 | 38.0* | -0.3 | -10.1 | 12.6
O=C(CCS(=O)(=O)c1ccccc1)Nc1ccc(F)cc1F | 1.0 | · | · | -3.5 | · | · | ·
O=C(Nc1ccc2c(c1)OCCO2)C(c1cc2ccccc2o1)N1CCN(c2ccc(F)cc2)CC1 (stereo not drawn) | -3.4 | 20.9 | -7.2 | 39.2* | · | -28.9 | 0.9
CCCCCC(=O)N(O)C1CC(=O)N(c2ccccc2)C1=O (stereo not drawn) | -1.2 | -21.3 | -1.4 | 41.1* | 3.5 | -3.8 | 36.1
NS(=O)(=O)c1ccc(CCNC(=O)CSc2ccc(Cl)cc2Cl)cc1 | -0.8 | -10.3 | -3.9 | -6.7 | -3.2 | · | ·
COc1ccc(C(=O)C2CCN(c3ncnc4sccc34)CC2)cc1 | · | · | · | 76.2* | · | 4.5 | 68.3*
COc1cccc(N(C)C(=O)[C@@H](C2CC2)[C@@H](O)c2ccc3ccccc3c2)c1 | -1.3 | · | · | -19.7 | · | · | ·
Nc1cc(N)nc(SCC(=O)c2ccc3c(c2)NC(=O)CO3)n1 | 2.9 | -7.7 | 7.8 | -4.0 | 3.5 | · | ·
CCc1nnc(N/N=C/c2c(C)[nH]c3ccccc23)n1N | -13.9 | 0.8 | -5.1 | 52.5* | -8.1 | -0.6 | -0.7
CC[n+]1c(/C=C/c2ccc(N(C)C)cc2)ccc2ccccc21 | -10.3 | 21.1 | 8.0 | 68.1* | -25.4 | 28.9* | 91.0*
COP(=O)(O)C(C)NC(=O)OCc1ccccc1 (stereo not drawn) | 3.3 | · | · | -5.0 | · | · | ·
Cc1ccccc1-c1cccc2c3c([nH]c12)[C@@H]1C[C@H]2[C@@H](CN1CC3)[C@H](C)ON2C | -1.5 | · | · | -8.5 | · | · | ·
